Source: ChEMBL document CHEMBL1138866, “Antitubercular nucleosides that inhibit siderophore biosynthesis: SAR of the glycosyl domain” (J Med Chem, 2006)
In brackets after ≈: the same amount, converted by molar mass.

Experiments:
[1] = test system: Yersinia pseudotuberculosis; test: Inhibitory activity against Yersinia pseudotuberculosis ATCC 6902; type: functional
How it was run: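 Broth microdilution in triplicate in desferrated BHI (Chelex-treated plus 200 μM 2,2′-dipyridyl), with or without 150 μM FeCl3 for iron-rich conditions. Initial density 10^3–10^4 cells/well, compounds up to 100 μM, 1% DMSO control. Grown 24 h at 37 °C with shaking; OD600 read; MIC99.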

[2] = test system: Mycobacterium tuberculosis; test: Antitubercular activity against Mycobacterium tuberculosis H37Rv; type: functional
How it was run: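 Broth microdilution in iron-deficient GAST, in quadruplicate, with drugs from DMSO stocks and DMSO-treated control wells. Initial density 10^4–10^5 cells/assay, 37 °C, OD620 read at 10 and 14 days. MIC99 is the concentration giving complete growth inhibition.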

[3] = target: T1, Salicyl-AMP ligase / salicyl-S-ArCP synthetase (Mycobacterium tuberculosis, UniProt P71716); test: Inhibition of Mycobacterium tuberculosis MbtA by [32P]PPi-ATP exchange assay; settings: read-out: Ki app
T1 sequence (P71716 whole entry): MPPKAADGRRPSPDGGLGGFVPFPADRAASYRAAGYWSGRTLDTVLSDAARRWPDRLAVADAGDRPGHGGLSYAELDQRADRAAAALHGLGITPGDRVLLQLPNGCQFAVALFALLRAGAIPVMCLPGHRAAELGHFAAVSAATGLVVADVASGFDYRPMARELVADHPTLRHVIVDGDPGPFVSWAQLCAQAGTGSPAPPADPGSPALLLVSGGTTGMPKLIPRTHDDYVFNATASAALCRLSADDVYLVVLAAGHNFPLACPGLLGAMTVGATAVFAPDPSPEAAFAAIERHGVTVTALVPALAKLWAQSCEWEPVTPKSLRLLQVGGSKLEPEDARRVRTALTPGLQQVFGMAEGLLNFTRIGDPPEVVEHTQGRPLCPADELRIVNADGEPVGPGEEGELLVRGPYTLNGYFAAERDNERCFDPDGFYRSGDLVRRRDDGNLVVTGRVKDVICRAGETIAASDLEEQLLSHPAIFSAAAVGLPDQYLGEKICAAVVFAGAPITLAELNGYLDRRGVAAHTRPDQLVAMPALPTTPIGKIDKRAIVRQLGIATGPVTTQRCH
How it was run: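 Native MbtA (His6-SUMO tag removed), 7 nM, with 250 μM salicylic acid, 10 mM ATP and 1 mM PPi in 75 mM Tris-HCl pH 7.5, 10 mM MgCl2, 2 mM DTT. Inhibitor in DMSO preincubated 10 min at 23 °C, then [32P]PPi added and run 20 min at 37 °C. Charcoal-bound γ-[32P]ATP counted; duplicate data fit to Morrison equation ([E] 7.0 nM) for KIapp.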

SMILES | MIC99 [1] [µM] | MIC99 [2] [µM] | Ki [3] [nM]
Nc1ncnc2ncn([C@@H]3C[C@H](COS(=O)(=O)NC(=O)c4ccccc4O)[C@@H](O)[C@H]3O)c12 | > 100 | 1.56 (≈ 0.725 µg/mL) | 2.3
Nc1ncnc2ncn([C@@H]3O[C@H](CNS(=O)(=O)NC(=O)c4ccccc4O)[C@@H](O)[C@H]3O)c12 | – | 0.19 (≈ 0.0884 µg/mL) | 3.7
Nc1ncnc2ncn([C@@H]3O[C@H](COS(=O)(=O)NC(=O)c4ccccc4O)[C@@H](O)[C@H]3O)c12 | 20 (≈ 9.33 µg/mL) | 0.29 (≈ 0.135 µg/mL) | –
Nc1ncnc2ncn(COCCOS(=O)(=O)NC(=O)c3ccccc3O)c12 | > 100 | > 200 | 16700
Nc1ncnc2ncn([C@H]3C=C[C@@H](COS(=O)(=O)NC(=O)c4ccccc4O)C3)c12 | > 100 | > 200 | 830
Nc1ncnc2ncn([C@H]3CC[C@@H](COS(=O)(=O)NC(=O)c4ccccc4O)C3)c12 | – | > 200 | 61
Nc1ncnc2ncn([C@@H]3O[C@H](COS(=O)(=O)NC(=O)c4ccccc4O)C[C@H]3O)c12 | 80 (≈ 36 µg/mL) | 1.56 (≈ 0.703 µg/mL) | 3.2
Nc1ncnc2ncn([C@H]3C[C@H](O)[C@@H](COS(=O)(=O)NC(=O)c4ccccc4O)O3)c12 | – | – | 3.5
NNC(=O)c1ccncc1 [ISONIAZID] | – | 0.18 (≈ 0.0247 µg/mL) | –
